# Measured values published in PubChem BioAssay AID623991 (Broad Institute, 2012).
# Activity calls are given as the source filed them.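 Rule for the calls: active = inhibitors lowering the signal whose fitted half-maximal concentration is at most twice the top valid tested dose; inconclusive = flat curve with partial inhibition, or a poor curve fit; inactive = effect opposite to expected, flat near zero, or too weak.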
# Target: PvdQ acyl-homoserine lactone acylase (Pseudomonas aeruginosa LESB58)
# Assay: PvdQ acylase inhibitors, dose response, biochemical, 4-MU laurate fluorescence, dry powder, set 3 (AID 623991)
# Settings: Purified PvdQ, 4-MU laurate hydrolysis
# Outline: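 Material: Pseudomonas aeruginosa PvdQ acylase enzyme / Buffer or medium: Tris 50 mM pH 8.0, NaCl 50 mM, TCEP 0.2 mM, Triton X-100 / Also added: 4-methylumbelliferone laurate substrate, 0.8 mM final / Doses: compound dilution series with threefold steps / Incubation: 30 min pre-incubation, 60 min reaction, room temperature / Technique: fluorescence, ex 303–367 nm, em 440–460 nm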
row,SMILES,AC50 [nM]
1,N#CC(c1ccc(Cl)cc1)c1cccc(C(F)(F)F)n1 (stereo not given),25.4
2,N#CC(c1cccc(C(F)(F)F)n1)c1ccc(Cl)cc1F (stereo not given),< 3
3,N#CC1c2ccc(Cl)cc2CCc2cccnc21 (stereo not given),11200
4,N#CC(c1cccc(Cl)n1)c1ccc(Cl)cc1F (stereo not given),15.6
5,N#CC(c1ccc(Cl)cc1)c1cccc(Cl)n1 (stereo not given),36.8
6,N#CC(c1ccc(C(F)(F)F)c(Cl)n1)c1ccccc1OC(F)(F)F (stereo not given),12200
7,CCCCC(C#N)c1ccc(Cl)cn1 (stereo not given),3470
8,CCCCC(c1ccc(Cl)cc1)c1nn[nH]n1 (stereo not given),3190
9,N#CC(c1ccc(Cl)cc1)c1ccccn1 (stereo not given),296
10,N#CC(c1ccc(Cl)cc1)c1ncccc1Cl (stereo not given),3.09
11,N#CC(c1ccc(Cl)cc1)N1CCCC1 (stereo not given),1830
12,N#CC(c1ccc(F)cc1)c1cccc(C(F)(F)F)n1 (stereo not given),4.71

# Results, then the compound that gave them:
row,AC50 [nM],SMILES
1,607,CCCCC(C#N)c1ccc(F)cc1 (stereo not given)
2,7770,COCCOCCC(C#N)c1ccc(Cl)cc1 (stereo not given)
3,165,COCCOCCC(C#N)c1ccc(F)cc1 (stereo not given)
4,119,N#CC(c1ccc(F)cc1)c1cccc(Cl)n1 (stereo not given)
5,17900,CN(C)CCCC(C#N)c1ccc(Cl)cc1 (stereo not given)
6,1270,COCCC(C#N)c1ccc(F)cc1 (stereo not given)
7,589,CN(C)CCCC(C#N)c1ccc(F)cc1 (stereo not given)
8,1070,CCCCC(C#N)c1ccc(Cl)cc1 (stereo not given)
9,6270,COCCC(C#N)c1ccc(Cl)cc1 (stereo not given)
10,200,N#Cc1cccc(C(C#N)c2ccc(F)cc2)n1 (stereo not given)

# Same assay, conditions: Purified PvdQ, 4-MU laurate hydrolysis, at 19.5 µM (top of the series)
row,"activity change, negative = inhibition",SMILES
1,inactive,COCCNC(C#N)c1ccc(Cl)cc1 (stereo not given)
2,inactive,CCCCC(C#N)c1ccc(F)cn1 (stereo not given)
3,inactive,CCCCC(C#N)c1ccccn1 (stereo not given)
